Experimental data as given in ChEMBL document CHEMBL3588757, “Structure-based design, synthesis and biological testing of piperazine-linked bis-epipodophyllotoxin etoposide analogs” (Bioorg Med Chem, 2015).

Legend:
Assay type in all cases: functional
NCI-H460 [1] = test: Cytotoxicity against human NCI-H460 cells assessed as cell growth at 0.5 uM by SRB assay; details: read-out: Activity
786-0 = test: Cytotoxicity against human 786-0 cells assessed as cell growth at 0.5 uM by SRB assay; details: read-out: Activity
HL-60(TB) = test: Cytotoxicity against human HL-60(TB) cells assessed as cell growth at 0.5 uM by SRB assay; details: read-out: Activity
Method in brief: (§1)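 Measured in the NCI-60 human tumour cell line panel using five-dose testing. Growth was recorded at each dose for each cell line, and a GI50 was derived for each line.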

SNB-75 [2] = test: Cytotoxicity against human SNB75 cells assessed as cell growth at 50 uM by SRB assay; details: read-out: Activity
MDA-MB-435 = test: Cytotoxicity against human MDA-MB-435 cells assessed as cell growth at 0.05 uM by SRB assay; details: read-out: Activity
MDA-MB-468 [3] = test: Cytotoxicity against human MDA-MB-468 cells assessed as cell growth at 0.5 uM by SRB assay; details: read-out: Activity
PC-3 [4] = test: Cytotoxicity against human PC3 cells assessed as cell growth at 50 uM by SRB assay; details: read-out: Activity
SK-MEL-2 [5] = test: Cytotoxicity against human SK-MEL-2 cells by SRB assay
Method in brief: (§2)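 NCI-60 panel screen; 5-dose testing giving GI50 per cell line, plus a single 10 µM one-dose test. Method details not given beyond the NCI screen.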

NCI-H460 [6] = test: Cytotoxicity against human NCI-H460 cells assessed as cell growth at 0.05 uM by SRB assay; details: read-out: Activity
A498 = test: Cytotoxicity against human A498 cells assessed as cell growth at 0.005 uM by SRB assay; details: read-out: Activity
UACC-257 [7] = test: Cytotoxicity against human UACC257 cells assessed as cell growth at 0.005 uM by SRB assay; details: read-out: Activity
M14 [8] = test: Cytotoxicity against human M14 cells assessed as cell growth at 5 uM by SRB assay; details: read-out: Activity
BT-549 = test: Cytotoxicity against human BT549 cells assessed as cell growth at 5 uM by SRB assay; details: read-out: Activity
SK-MEL-28 [9] = test: Cytotoxicity against human SK-MEL-28 cells by SRB assay; method in brief: as §2
PC-3 [10] = test: Cytotoxicity against human PC3 cells assessed as cell growth at 0.5 uM by SRB assay; details: read-out: Activity
HCC 2998 = test: Cytotoxicity against human HCC2998 cells assessed as cell growth at 0.005 uM by SRB assay; details: read-out: Activity; method in brief: as §1
SNB-75 [11] = test: Cytotoxicity against human SNB75 cells assessed as cell growth at 0.5 uM by SRB assay; details: read-out: Activity
OVCAR-3 = test: Cytotoxicity against human OVCAR3 cells assessed as cell growth at 0.5 uM by SRB assay; details: read-out: Activity
ACHN = test: Cytotoxicity against human ACHN cells assessed as cell growth at 0.5 uM by SRB assay; details: read-out: Activity
SF-295 [12] = test: Cytotoxicity against human SF295 cells assessed as cell growth at 0.05 uM by SRB assay; details: read-out: Activity
SNB-75 [13] = test: Cytotoxicity against human SNB75 cells by SRB assay; method in brief: as §2
RXF 393 = test: Cytotoxicity against human RXF393 cells assessed as cell growth at 0.005 uM by SRB assay; details: read-out: Activity
UACC-257 [14] = test: Cytotoxicity against human UACC257 cells by SRB assay; method in brief: as §2
SR [15] = test: Cytotoxicity against human SR cells by SRB assay; method in brief: as §2
OVCAR-8 = test: Cytotoxicity against human OVCAR8 cells assessed as cell growth at 0.05 uM by SRB assay; details: read-out: Activity
SW-620 = test: Cytotoxicity against human SW620 cells assessed as cell growth at 50 uM by SRB assay; details: read-out: Activity
SNB-19 = test: Cytotoxicity against human SNB19 cells assessed as cell growth at 0.05 uM by SRB assay; details: read-out: Activity
M14 [16] = test: Cytotoxicity against human M14 cells assessed as cell growth at 0.5 uM by SRB assay; details: read-out: Activity
NCI-H23 = test: Cytotoxicity against human NCI-H23 cells by SRB assay; method in brief: as §2
A549 [17] = test: Cytotoxicity against human A549/ATCC cells assessed as cell growth at 0.005 uM by SRB assay; details: read-out: Activity
SR [18] = test: Cytotoxicity against human SR cells assessed as cell growth at 5 uM by SRB assay; details: read-out: Activity
MDA-MB-468 [19] = test: Cytotoxicity against human MDA-MB-468 cells assessed as cell growth at 0.05 uM by SRB assay; details: read-out: Activity
SF-295 [20] = test: Cytotoxicity against human SF295 cells by SRB assay; method in brief: as §2
DU-145 = test: Cytotoxicity against human DU145 cells assessed as cell growth at 0.005 uM by SRB assay; details: read-out: Activity
SK-MEL-5 = test: Cytotoxicity against human SK-MEL-5 cells by SRB assay; method in brief: as §2
MDA-MB-231 = test: Cytotoxicity against human MDA-MB-231/ATCC cells assessed as cell growth at 0.5 uM by SRB assay; details: read-out: Activity
SK-MEL-28 [21] = test: Cytotoxicity against human SK-MEL-28 cells assessed as cell growth at 0.05 uM by SRB assay; details: read-out: Activity
SK-MEL-2 [22] = test: Cytotoxicity against human SK-MEL-2 cells assessed as cell growth at 0.05 uM by SRB assay; details: read-out: Activity
A549 [23] = test: Cytotoxicity against human A549/ATCC cells assessed as cell growth at 50 uM by SRB assay; details: read-out: Activity
[24] = Cytotoxicity against human NCI-ADR-RES cells assessed as cell growth at 50 uM by SRB assay; details: read-out: Activity
RPMI-8226 = test: Cytotoxicity against human RPMI8226 cells assessed as cell growth at 0.05 uM by SRB assay; details: read-out: Activity
[25] = read-out: LC50 (the source's name)
[26] = read-out: pLC50 (the source's name) (converted)

For `COc1cc([C@@H]2c3cc4c(cc3[C@@H](NC(=O)CN3CCN(CCCCCCCCCCN5CCN(CC(=O)N[C@@H]6c7cc8c(cc7[C@@H](c7cc(OC)c(O)c(OC)c7)[C@H]7C(=O)OC[C@@H]76)OCO8)CC5)CC3)[C@H]3COC(=O)[C@H]23)OCO4)cc(OC)c1O`, the growth at 0.5 µM (NCI-H460 [1]) was 94%, the growth at 0.5 µM (786-0) was 26% and the growth at 0.5 µM (HL-60(TB)) was 15%. The growth at 50 µM (SNB-75 [2]) was -26%, the growth at 0.05 µM (MDA-MB-435) was 87% and the growth at 0.5 µM (MDA-MB-468 [3]) was 73%. It also gave a growth at 50 µM (PC-3 [4]) of -51%, a GI50 (SK-MEL-2 [5]; read-out: GI50) of 3.96 µM and a CC50 (SK-MEL-2 [5]; [25]) of 41 µM. For the same compound, the TGI (SK-MEL-2 [5]; read-out: TGI) was 13.9 µM, the GI50 (SK-MEL-2 [5]; read-out: pGI50 (converted)) was 3.98 µM and the CC50 (SK-MEL-2 [5]; [26]) was 40.7 µM. The TGI (SK-MEL-2 [5]; read-out: pTGI (converted)) was 13.8 µM, the growth at 0.05 µM (NCI-H460 [6]) was 90% and the growth at 0.005 µM (A498) was 73%. For the same compound, the growth at 0.005 µM (UACC-257 [7]) was 96%, the growth at 5 µM (M14 [8]) was -36% and the growth at 5 µM (BT-549) was -66%. The GI50 (SK-MEL-28 [9]; read-out: GI50) was 6.2 µM, the CC50 (SK-MEL-28 [9]; [25]) was 29.8 µM and the TGI (SK-MEL-28 [9]; read-out: TGI) was 13.6 µM. The GI50 (SK-MEL-28 [9]; read-out: pGI50 (converted)) was 6.17 µM, the CC50 (SK-MEL-28 [9]; [26]) was 29.5 µM and the TGI (SK-MEL-28 [9]; read-out: pTGI (converted)) was 13.5 µM. For the same compound, the growth at 0.5 µM (PC-3 [10]) was 61%, the growth at 0.005 µM (HCC 2998) was 99% and the growth at 0.5 µM (SNB-75 [11]) was 34%. It also gave a growth at 0.5 µM (OVCAR-3) of 63%, a growth at 0.5 µM (ACHN) of 41% and a growth at 0.05 µM (SF-295 [12]) of 88%. It also gave a GI50 (SNB-75 [13]; read-out: GI50) of 0.228 µM, a CC50 (SNB-75 [13]; [25]) greater than 50 µM and a TGI (SNB-75 [13]; read-out: TGI) of 2.75 µM. The GI50 (SNB-75 [13]; read-out: pGI50 (converted)) was 0.229 µM, the CC50 (SNB-75 [13]; [26]) was greater than 50.1 µM and the TGI (SNB-75 [13]; read-out: pTGI (converted)) was 2.75 µM. The growth at 0.005 µM (RXF 393) was 88%, the GI50 (UACC-257 [14]; read-out: GI50) was 0.679 µM and the CC50 (UACC-257 [14]; [25]) was 2.63 µM. The TGI (UACC-257 [14]; read-out: TGI) was 1.34 µM, the GI50 (UACC-257 [14]; read-out: pGI50 (converted)) was 0.676 µM and the CC50 (UACC-257 [14]; [26]) was 2.63 µM. It also gave a TGI (UACC-257 [14]; read-out: pTGI (converted)) of 1.35 µM, a GI50 (SR [15]; read-out: GI50) of 0.232 µM and a CC50 (SR [15]; [25]) greater than 50 µM. For the same compound, the TGI (SR [15]; read-out: TGI) was 1.81 µM, the GI50 (SR [15]; read-out: pGI50 (converted)) was 0.229 µM and the CC50 (SR [15]; [26]) was greater than 50.1 µM. For the same compound, the TGI (SR [15]; read-out: pTGI (converted)) was 1.82 µM, the growth at 0.05 µM (OVCAR-8) was 92% and the growth at 50 µM (SW-620) was -89%. The growth at 0.05 µM (SNB-19) was 93%, the growth at 0.5 µM (M14 [16]) was 65% and the GI50 (NCI-H23; read-out: GI50) was 0.181 µM. It also gave a CC50 (NCI-H23; [25]) of 9.3 µM, a TGI (NCI-H23; read-out: TGI) of 1.32 µM and a GI50 (NCI-H23; read-out: pGI50 (converted)) of 0.182 µM. It also gave a CC50 (NCI-H23; [26]) of 9.33 µM, a TGI (NCI-H23; read-out: pTGI (converted)) of 1.32 µM and a growth at 0.005 µM (A549 [17]) of 74%. For the same compound, the growth at 5 µM (SR [18]) was -26%, the growth at 0.05 µM (MDA-MB-468 [19]) was 99% and the GI50 (SF-295 [20]; read-out: GI50) was 0.894 µM. For the same compound, the CC50 (SF-295 [20]; [25]) was greater than 50 µM, the TGI (SF-295 [20]; read-out: TGI) was 9.49 µM and the GI50 (SF-295 [20]; read-out: pGI50 (converted)) was 0.891 µM. The CC50 (SF-295 [20]; [26]) was greater than 50.1 µM, the TGI (SF-295 [20]; read-out: pTGI (converted)) was 9.55 µM and the growth at 0.005 µM (DU-145) was 99%. It also gave a GI50 (SK-MEL-5; read-out: GI50) of 5.24 µM, a CC50 (SK-MEL-5; [25]) of 35.4 µM and a TGI (SK-MEL-5; read-out: TGI) of 13.6 µM. It also gave a GI50 (SK-MEL-5; read-out: pGI50 (converted)) of 5.25 µM, a CC50 (SK-MEL-5; [26]) of 35.5 µM and a TGI (SK-MEL-5; read-out: pTGI (converted)) of 13.5 µM. It also gave a growth at 0.5 µM (MDA-MB-231) of 87%, a growth at 0.05 µM (SK-MEL-28 [21]) of 100% and a growth at 0.05 µM (SK-MEL-2 [22]) of 89%. The growth at 50 µM (A549 [23]) was -41%, the growth at 50 µM [24] was 23% and the growth at 0.05 µM (RPMI-8226) was 13%.
